Assay results taken from ChEMBL document CHEMBL2424573 (J Med Chem, 2013).

Tests used:
[1] = tested on: Human immunodeficiency virus 1; assay: Antiviral activity against multidrug-resistant HIV1 C harboring L10I/I15V/K20R/L24I/M36I/M46L/I54V/I62V/L63P/K70Q/V82A/L89M protease-encoding region mutant infected in human PHA-PBMC cells assessed as inhibition of p24 Gag protein production; type: functional, organism-based; details: Human immunodeficiency virus 1, C
In short: (§1)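 EC50 was determined against each clinical isolate and wild-type HIV-1ERS104pre. Assays were run in duplicate, and values are means (±1 standard deviation) of two or three independent experiments.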

[2] = tested on: Human immunodeficiency virus 1; assay: Ratio of EC50 for wild type HIV1 ERS104pre to EC50 for multidrug-resistant HIV1 TM harboring L10I/K14R/R41K/M46L/I54V/L63P/A71V/V82A/L90M/I93L protease-encoding region mutant; type: functional
In short: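 Antiviral EC50 was measured against wild-type HIV-1ERS104pre and against multidrug-resistant isolates. The fold change is the EC50 for each isolate divided by the wild-type EC50. Assays were run in duplicate. Values are means (±1 standard deviation) from two or three independent experiments.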

[3] = tested on: Human immunodeficiency virus 1; assay: Antiviral activity against multidrug-resistant HIV1 TM harboring L10I/K14R/R41K/M46L/I54V/L63P/A71V/V82A/L90M/I93L protease-encoding region mutant infected in human PHA-PBMC cells assessed as inhibition of p24 Gag protein production; type: functional, organism-based; details: Human immunodeficiency virus 1, TM; in short: as §1
[4] = tested on: Human immunodeficiency virus 1; assay: Ratio of EC50 for wild type HIV1 ERS104pre to EC50 for multidrug-resistant HIV1 C harboring L10I/I15V/K20R/L24I/M36I/M46L/I54V/I62V/L63P/K70Q/V82A/L89M protease-encoding region mutant; type: functional
[5] = tested on: Human immunodeficiency virus 1; assay: Ratio of EC50 for wild type HIV1 ERS104pre to EC50 for multidrug-resistant HIV1 G harboring L10I/V11I/T12E/I15V/L19I/R41K/M46L/L63P/A71T/V82A/L90M protease-encoding region mutant; type: functional
[6] = tested on: Human immunodeficiency virus 1; assay: Antiviral activity against wild type HIV1 ERS104pre infected in human PHA-PBMC cells assessed as inhibition of p24 Gag protein production; type: functional, organism-based; details: Human immunodeficiency virus 1, ERS104pre; in short: as §1
Protease [7] = biological target: T1, Protease (Human immunodeficiency virus 1, UniProt Q9YQ12); assay: Inhibition of HIV1 protease
T1 sequence (Q9YQ12 whole entry): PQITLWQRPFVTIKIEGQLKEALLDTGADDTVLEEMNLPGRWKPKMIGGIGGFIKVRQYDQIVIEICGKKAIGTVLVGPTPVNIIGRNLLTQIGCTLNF

[8] = tested on: Human immunodeficiency virus 1; assay: Antiviral activity against HIV1 LAV; type: functional, organism-based; details: Human immunodeficiency virus 1, LAV
[9] = tested on: Human immunodeficiency virus 1; assay: Antiviral activity against HIV1 LAI infected in human MT2 cells by MTT assay; type: functional, organism-based; details: Human immunodeficiency virus 1, LAI
In short: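 MT-2 human T-lymphoid cells (2 × 10^3) were exposed to 100 TCID50 of HIV-1LAI and cultured in the presence of protease inhibitor. IC50 was determined by MTT assay and reported as the mean of at least two experiments.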

Protease [10] = biological target: T1, Protease; assay: Inhibition of HIV1 LAI protease by fluorescence assay
[11] = tested on: Human immunodeficiency virus 1; assay: Ratio of amprenavir EC50 to compound EC50 for wild type HIV-1 ERS104pre; type: functional
[12] = tested on: Human immunodeficiency virus 1; assay: Antiviral activity against multidrug-resistant HIV1 G harboring L10I/V11I/T12E/I15V/L19I/R41K/M46L/L63P/A71T/V82A/L90M protease-encoding region mutant infected in human PHA-PBMC cells assessed as inhibition of p24 Gag protein production.; type: functional, organism-based; details: Human immunodeficiency virus 1, G; in short: as §1

CC(C)CN(C[C@@H](O)[C@H](Cc1ccccc1)NC(=O)O[C@H]1CCOC1)S(=O)(=O)c1ccc(N)cc1
EC50 [1]: 325 nM | Ratio EC50 [2]: 16 | EC50 [3]: 448 nM | Ratio EC50 [4]: 12 | Ratio EC50 [5]: 16 | EC50 [6]: 28 nM

COc1ccc(S(=O)(=O)N(CC(C)C)C[C@@H](O)[C@H](Cc2ccccc2)NC(=O)O[C@H]2CO[C@H]3O[C@@H]4OCC[C@@H]4[C@H]32)cc1
Ki (Protease [7]): 0.0059 nM | IC50 [8]: 1.8 nM

COc1ccc(S(=O)(=O)N(CC(C)C)C[C@@H](O)[C@H](Cc2ccccc2)NC(=O)O[C@@H]2COC[C@@H]3O[C@H]4OCC[C@H]4[C@@H]32)cc1
IC50 [9]: 260 nM | Ki (Protease [10]): 3.1 nM

COc1ccc(S(=O)(=O)N(CC(C)C)C[C@@H](O)[C@H](Cc2ccccc2)NC(=O)O[C@H]2CS(=O)(=O)C[C@H]3O[C@@H]4OCC[C@@H]4[C@@H]23)cc1
IC50 [9]: > 1000 nM | Ki (Protease [10]): 0.6 nM

COc1ccc(S(=O)(=O)N(CC(C)C)C[C@@H](O)[C@H](Cc2ccccc2)NC(=O)O[C@@H]2CS(=O)(=O)C[C@@H]3O[C@H]4OCC[C@H]4[C@@H]32)cc1
IC50 [9]: > 1000 nM | Ki (Protease [10]): 10.5 nM

COc1ccc(S(=O)(=O)N(CC(C)C)C[C@@H](O)[C@H](Cc2ccccc2)NC(=O)O[C@H]2CCC[C@H]3O[C@@H]4OCC[C@@H]4[C@@H]23)cc1
IC50 [9]: 1.9 nM | Ki (Protease [10]): 0.01 nM | EC50 [1]: 8 nM | Ratio EC50 [11]: 10 | EC50 [12]: 12 nM | Ratio EC50 [2]: 4 | EC50 [3]: 16 nM | Ratio EC50 [4]: 2 | Ratio EC50 [5]: 3 | EC50 [6]: 3.6 nM

COc1ccc(S(=O)(=O)N(CC(C)C)C[C@@H](O)[C@H](Cc2ccccc2)NC(=O)O[C@@H]2CCC[C@@H]3O[C@H]4OCC[C@H]4[C@@H]32)cc1
IC50 [9]: 240 nM | Ki (Protease [10]): 0.45 nM

COc1ccc(S(=O)(=O)N(CC(C)C)C[C@@H](O)[C@H](Cc2ccccc2)NC(=O)O[C@H]2CC(C)(C)C[C@H]3O[C@@H]4OCC[C@@H]4[C@@H]23)cc1
Ki (Protease [10]): 8.8 nM

COc1ccc(S(=O)(=O)N(CC(C)C)C[C@@H](O)[C@H](Cc2ccccc2)NC(=O)O[C@@H]2CC(C)(C)C[C@@H]3O[C@H]4OCC[C@H]4[C@@H]32)cc1
Ki (Protease [10]): 139 nM

COc1ccc(S(=O)(=O)N(CC(C)C)C[C@@H](O)[C@H](Cc2ccccc2)NC(=O)O[C@H]2CCC[C@H]3O[C@@H]4OCCC[C@@H]4[C@@H]23)cc1
IC50 [9]: 48 nM | Ki (Protease [10]): 0.41 nM

COc1ccc(S(=O)(=O)N(CC(C)C)C[C@@H](O)[C@H](Cc2ccccc2)NC(=O)O[C@H]2COC[C@H]3O[C@@H]4OCC[C@@H]4[C@@H]23)cc1
IC50 [9]: 4.5 nM | Ki (Protease [10]): 0.021 nM | EC50 [1]: 32.9 nM | EC50 [12]: 79.5 nM | Ratio EC50 [4]: 4 | Ratio EC50 [5]: 10 | EC50 [6]: 8.3 nM
